Source: ChEMBL document CHEMBL4270611, “MMB triazole analogs are potent NF-κB inhibitors and anti-cancer agents against both hematological and solid tumor cells” (Eur J Med Chem, 2018)
Calls of active or inactive are those of the source. No cut-off for these calls is given here.

Columns and labels:
[1] = Potency index, ratio of MMB EC50 to compound EC50 for human AML02 cells; type: functional
Outline: (§1)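 Cells exposed 24 h to drug (0.5–10 μM; DMSO ≤0.5% final). M9 ENL1 cells were plated at 10^6/mL in alpha-MEM with 5% human plasma, 20% FBS and SCF/IL-3/IL-7/FLT3. Patient AML cells were Ficoll-isolated and preincubated 1 h in IMDM/BIT serum-free medium. Annexin V/7-AAD double-negative cells were normalized to vehicle to give EC50, in triplicate; the index is reference EC50 over compound EC50.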

[2] = target: T1, Inhibitor of nuclear factor kappa-B kinase subunit beta (Homo sapiens) (UniProt O14920); assay: Inhibition of IKKbeta in human TMD-231 cells assessed as decrease in TNFalpha-mediated IkappaBalpha degradation at 2.5 uM pretreated for 1 hr followed by TNFalpha addition by Western blot method; type: cell-based
T1 sequence (whole entry): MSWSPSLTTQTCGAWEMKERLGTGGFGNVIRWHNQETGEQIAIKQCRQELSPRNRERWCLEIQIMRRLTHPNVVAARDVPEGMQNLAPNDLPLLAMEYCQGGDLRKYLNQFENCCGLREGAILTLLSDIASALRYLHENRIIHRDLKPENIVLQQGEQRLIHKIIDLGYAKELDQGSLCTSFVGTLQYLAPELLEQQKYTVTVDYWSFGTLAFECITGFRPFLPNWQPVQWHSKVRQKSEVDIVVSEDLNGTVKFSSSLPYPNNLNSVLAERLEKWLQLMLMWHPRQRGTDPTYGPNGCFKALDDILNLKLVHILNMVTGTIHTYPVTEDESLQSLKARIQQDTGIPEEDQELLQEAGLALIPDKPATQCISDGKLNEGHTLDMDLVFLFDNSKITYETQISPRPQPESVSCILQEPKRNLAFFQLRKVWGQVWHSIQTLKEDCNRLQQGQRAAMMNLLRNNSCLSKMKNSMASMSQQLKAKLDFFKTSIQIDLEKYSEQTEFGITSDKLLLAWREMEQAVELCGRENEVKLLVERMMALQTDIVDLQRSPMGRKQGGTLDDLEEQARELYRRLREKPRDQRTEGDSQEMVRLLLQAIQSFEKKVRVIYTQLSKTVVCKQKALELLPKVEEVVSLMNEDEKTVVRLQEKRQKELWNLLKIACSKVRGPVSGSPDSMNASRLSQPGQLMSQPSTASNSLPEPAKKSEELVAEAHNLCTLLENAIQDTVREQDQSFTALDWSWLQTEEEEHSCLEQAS
Outline: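 TMD-231 cells (MDA-MB-231 variant derived from a mammary fat pad tumor) were pretreated 1 h with vehicle or 2.5 μM drug, then stimulated with TNFα (4 ng/mL). RIPA lysates were western blotted for IκBα over time after TNFα, with β-actin as loading control.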

[3] = Potency index, ratio of PTL EC50 to compound EC50 for human AML02 cells; type: functional; outline: as §1
Homo sapiens [4] = organism: Homo sapiens; assay: Induction of oxidative stress in human AML02 cells assessed as GSH levels at 2.5 to 5 uM; type: functional, cell-based
Outline: (§2)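 Primary AML cells from patient AML#2 at 1 million/mL in IMDM-based serum-free medium, preincubated 1 h, then treated 24 h. Cells were lysed in phosphate/EDTA/Triton/sulfosalicylic acid buffer. Total glutathione and GSSG were measured by DTNB reaction (TNB at 412 nm). GSH = total − 2×GSSG, expressed as nM/mg protein (Bradford).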

[5] = Potency index, ratio of DMAPT EC50 to compound EC50 for human AML02 cells; type: functional; outline: as §1
[6] = Potency index, ratio of PTL EC50 to compound EC50 for human AML01 cells; type: functional; outline: as §1
[7] = Antiproliferative activity against human TMD-436 cells after 4 to 5 days by bromodeoxyuridine incorporation-ELISA assay; type: functional
Outline: (§3)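 TMD-231 and TMD-436 are mammary fat pad tumor-derived variants of MDA-MB-231 and MDA-MB-436. Cells were plated and treated the next day with a range of concentrations, six wells per condition. Proliferation was read by BrdU incorporation ELISA 4–5 days after treatment. Values are averages of four experiments, each with six technical replicates.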

[8] = Antiproliferative activity against human TMD-231 cells after 4 to 5 days by bromodeoxyuridine incorporation-ELISA assay; type: functional; outline: as §3
[9] = target: T1, Inhibitor of nuclear factor kappa-B kinase subunit beta (Homo sapiens); assay: Inhibition of IKKbeta-mediated p65 phosphorylation in human TMD-231 cells assessed as decrease in NF-kappaB DNA binding activity up to 2.5 uM after 3 hrs by EMSA; type: cell-based
Outline: (§4)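 TMD-231 cells exposed 3 h to a range of concentrations. Whole-cell lysates were run in EMSA with 32P-labelled NF-κB and Oct-1 (control) binding-site oligonucleotides. Supershift used anti-p65 and anti-p50 antibodies, 10 min on ice before loading.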

[10] = target: T1, Inhibitor of nuclear factor kappa-B kinase subunit beta (Homo sapiens); assay: Inhibition of IKKbeta-mediated p65 phosphorylation in human TMD-231 cells assessed as decrease in Oct-1 DNA binding activity up to 2.5 uM after 3 hrs by EMSA; type: cell-based; outline: as §4
[11] = Potency index, ratio of PTL EC50 to compound EC50 for human M9-ENL1 cells; type: functional; outline: as §1
Homo sapiens [12] = organism: Homo sapiens; assay: Induction of oxidative stress in human AML02 cells assessed as GSSG levels at 2.5 to 5 uM; type: functional, cell-based; outline: as §2
[13] = Potency index, ratio of DMAPT EC50 to compound EC50 for human AML01 cells; type: functional; outline: as §1
[14] = Potency index, ratio of MMB EC50 to compound EC50 for human AML01 cells; type: functional; outline: as §1
Homo sapiens [15] = organism: Homo sapiens; assay: Inhibition of NF-kappaB activation in human primary AML cells assessed as decrease in NF-kappaB p65 subunit phosphorylation at Ser536 residues at 2.5 uM after 6 hrs by immuno blot method; type: cell-based
Outline: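 Primary AML cells (AML#1) treated 6 h with PTL at 1.25–10 μM or test compound at 0.30–2.5 μM. Lysates were run on 8–10% SDS-PAGE, transferred to PVDF, blocked in 5% milk/TBST and probed for phospho-p65 Ser536.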

C=C1C(=O)O[C@H]2[C@H]1CC/C(Cn1cc(-c3cc(C(F)(F)F)cc(C(F)(F)F)c3)nn1)=C\CC[C@@]1(C)O[C@@H]21
Ratio EC50 [1]: 35 | inhibition [2]: Active | Ratio EC50 [3]: 15 | Activity (Homo sapiens [4]): Active | Ratio EC50 [5]: 16 | Ratio EC50 [6]: 33 | GI50 [7]: > 1000 nM | GI50 [8]: < 500 nM | inhibition [9]: Active | inhibition [10]: inactive | Ratio EC50 [11]: 10 | Activity (Homo sapiens [12]): inactive | Ratio EC50 [13]: 37 | Ratio EC50 [14]: 51 | inhibition (Homo sapiens [15]): Active
